Results from ChEMBL document CHEMBL1138288, “2-phenylimidazopyridines, a new series of Golgi compounds with potent antiviral activity” (J Med Chem, 2007).
Active and inactive are the calls of the source. The calls are words filed in the database; no cut-off is given here.

Key:
[1] = tested on: Enterovirus; experiment: Antiviral activity against Rhinovirus-infected HeLa-H1 cells; format: functional, organism-based
[2] = tested on: Murine hepatitis virus; experiment: Antiviral activity against mouse hepatitis virus-infected NCTC clone-1469 cells; format: functional, organism-based
How it was run: (§1)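 Cells were seeded at about 50 000/well and infected 24 h later at MOI 0.1 or less, with drug added alongside. Once infectivity was evident, cells were washed and stained with methylene blue/carbol fuchsin in methanol for 10 min at room temperature.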

[3] = tested on: Modoc virus; experiment: Antiviral activity against Modoc virus-infected HeLa-H1 cells; format: functional, organism-based
[4] = tested on: Simian virus 40; experiment: Antiviral activity against SV40-infected Vero cells; format: functional, organism-based; settings: Betapolyomavirus macacae; how it was run: as §1
[5] = tested on: San Angelo virus; experiment: Antiviral activity against San Angelo virus-infected Vero cells; format: functional, organism-based
[6] = Inhibition of IgE production in antigen-sensitized BALB/c mouse spleen cells; format: functional, tissue-based
[7] = tested on: Vaccinia virus; experiment: Antiviral activity against Vaccinia virus-infected Vero cells; format: functional, organism-based, Orthopoxvirus vaccinia
[8] = tested on: Vesicular stomatitis virus; experiment: Antiviral activity against VSV-infected Vero cells; format: functional, organism-based
[9] = tested on: California encephalitis virus; experiment: Antiviral activity against California encephalitis virus-infected Vero cells; format: functional, cell-based
[10] = tested on: Human alphaherpesvirus 2; experiment: Antiviral activity against HSV2-infected Vero cells; format: functional, organism-based
[11] = tested on: Human alphaherpesvirus 2; experiment: Antiviral activity against HSV2 MS-infected IAF/HA-HO guinea pig assessed as suppression of vesicle formation at 2% applied topically four times a day for 3 days; format: functional, organism-based
How it was run: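 Six hairless guinea pigs were each inoculated at three back sites with HSV-2 MS strain. Sites received drug at 2% in vehicle, vehicle alone, or nothing, rotated between sites so each animal was its own control. Vehicle was 38% Gelucire 44/14, 38% PEG 400, 10% Tween 80 and 10% N-methylpyrrolidinone. Dosing was topical, four times daily at about 2.5 h intervals. Vesicle formation was assessed on day 4 after inoculation.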

[12] = Selectivity ratio, IC50 HSV2-infected Vero cells to IC50 for inhibition of IgE production in antigen-sensitized BALB/c mouse spleen cells; format: functional
[13] = Selectivity ratio, IC50 for vaccinia virus-infected Vero cells to IC50 for inhibition of IgE production in antigen-sensitized BALB/c mouse spleen cells; format: functional
[14] = California encephalitis virus, Vero

Compound	IC50 ([1]; Enterovirus, HeLa H1)	IC50 ([2]; Murine coronavirus)	IC50 [3]	IC50 [4]	IC50 ([5]; San Angelo virus, Vero)	IC50 ([6]; Mus musculus, BALB/c, Spleen)	IC50 ([7]; Orthopoxvirus vaccinia, Vero)	IC50 [8]	IC50 [9, 14]	IC50 ([10]; Human alphaherpesvirus 2, Vero)	IC50 ([1]; hela-h1)	IC50 ([5]; vero)	IC50 [6]	IC50 ([7]; vero)	IC50 ([9]; vero)	IC50 ([10]; vero)	Activity [11]	Ratio IC50 [12]	Ratio IC50 [13]	IC50 [2]
O=C(Nc1ccccn1)c1cc2nc(-c3ccc(NC(=O)C45CC6CC(CC(C6)C4)C5)cc3)[nH]c2cn1	200 nM	50 nM	600 nM	> 2000 nM	40 nM	120 nM	1500 nM	> 2000 nM	40 nM	600 nM	–	–	–	–	–	–	–	–	–	–
O=C(Nc1ccc(-c2nc3cc(NC(=O)C4CCCCC4)ccc3[nH]2)cc1)C1CCCCC1	160 nM	20 nM	50 nM	1000 nM	200 nM	5 nM	200 nM	1000 nM	200 nM	170 nM	–	–	–	–	–	–	–	–	–	–
O=C(Nc1ccc(-c2nc3cc(NC(=O)C45CC6CC(CC(C6)C4)C5)ncc3[nH]2)cc1)C12CC3CC(C1)C(O)C(C3)C2 (centres undefined)	10 nM	20 nM	20 nM	> 2000 nM	60 nM	1 nM	120 nM	1000 nM	200 nM	60 nM	–	–	–	–	–	–	–	–	–	–
O=C(Nc1ccccn1)c1ccc2[nH]c(-c3ccc(NC(=O)C45CC6CC(CC(C6)C4)C5)cc3F)nc2c1	400 nM	60 nM	60 nM	> 2000 nM	200 nM	10 nM	600 nM	> 2000 nM	200 nM	150 nM	–	–	–	–	–	–	–	–	–	–
O=C(Nc1ccc(-c2nc3cc(NC(=O)C45CC6CC(C4)C(O)C(C6)C5)ncc3[nH]2)cc1)C12CC3CC(CC(C3)C1)C2 (centres undefined)	20 nM	200 nM	20 nM	1000 nM	60 nM	0.15 nM	400 nM	> 2000 nM	60 nM	90 nM	–	–	–	–	–	–	–	–	–	–
O=C(Nc1ccc(-c2nc3cc(NC(=O)C4CCCCC4)ccc3[nH]2)cc1)c1ccc(Cl)c(Cl)c1	200 nM	20 nM	20 nM	> 2000 nM	60 nM	3 nM	600 nM	> 2000 nM	200 nM	60 nM	–	–	–	–	–	–	–	–	–	–
O=C(Nc1ccc(-c2nc3cc(C(=O)NC45CC6CC(CC(C6)C4)C5)ncc3[nH]2)cc1)c1ccc(Cl)cc1	400 nM	60 nM	20 nM	> 2000 nM	20 nM	3 nM	40 nM	> 2000 nM	60 nM	20 nM	–	–	–	–	–	–	–	–	–	–
O=C(Nc1ccccn1)c1ccc2[nH]c(-c3ccc(NC(=O)C45CC6CC(CC(C6)C4)C5)cc3)nc2c1 (stereo in doubt; 1h)	–	20 nM	60 nM	> 2000 nM	–	–	–	> 2000 nM	–	–	20 nM	20 nM	4 nM	40 nM	60 nM	30 nM	–	–	–	–
O=C1C2CC3CC1CC(C(=O)Nc1ccc(-c4nc5cc(NC(=O)C67CC8CC(C6)C(=O)C(C8)C7)ncc5[nH]4)cc1)(C3)C2	> 2000 nM	> 600 nM	> 600 nM	1000 nM	200 nM	45 nM	> 2000 nM	> 2000 nM	200 nM	> 2000 nM	–	–	–	–	–	–	–	–	–	–
O=C(Nc1ccc(-c2nc3cc(NC(=O)C45CC6CC(CC(C6)C4)C5)ccc3[nH]2)cc1)C12CC3CC(CC(C3)C1)C2	60 nM	12 nM	20 nM	1200 nM	60 nM	1 nM	400 nM	> 2000 nM	30 nM	20 nM	–	–	–	–	–	–	–	–	–	–
O=C(Nc1ccc(-c2nc3cc(C(=O)NC45CC6CC(CC(C6)C4)C5)ccc3[nH]2)cc1)c1ccc(Cl)c(Cl)c1	20 nM	8 nM	6 nM	> 2000 nM	6 nM	1 nM	20 nM	> 2000 nM	20 nM	20 nM	–	–	–	–	–	–	–	–	–	–
O=C(Nc1ccc(-c2nc3cc(NC(=O)C45CC6CC(CC(C6)C4)C5)ncc3[nH]2)cc1)C12CC3CC(CC(C3)C1)C2	10 nM	8 nM	20 nM	> 2000 nM	6 nM	1 nM	10 nM	> 2000 nM	6 nM	5 nM	–	–	–	–	–	–	Active	–	–	–
CC(=O)OC1C2CC3CC1CC(C(=O)Nc1ccc(-c4nc5cc(C(=O)Nc6ccccn6)ccc5[nH]4)cc1)(C3)C2 (centres undefined)	200 nM	> 600 nM	200 nM	> 2000 nM	60 nM	10 nM	1500 nM	> 2000 nM	130 nM	1000 nM	–	–	–	–	–	–	–	>100	>100	–
CC(=O)OC1CCC(C(=O)Nc2ccc(-c3nc4cc(NC(=O)C5CCC(OC(C)=O)CC5)ccc4[nH]3)cc2)CC1 (centres undefined)	> 2000 nM	> 600 nM	> 600 nM	1500 nM	> 2000 nM	1000 nM	> 2000 nM	1000 nM	> 2000 nM	> 2000 nM	–	–	–	–	–	–	–	–	–	–
O=C(Nc1ccccn1)c1ccc2[nH]c(-c3ccc(NC(=O)[C@]45CC6CC(C4)[C@@H](O)C(C6)C5)cc3)nc2c1	200 nM	100 nM	400 nM	> 2000 nM	135 nM	10 nM	1800 nM	> 2000 nM	60 nM	1500 nM	–	–	–	–	–	–	–	150	150	–
O=C(NC12CC3CC(CC(C3)C1)C2)c1ccc2[nH]c(-c3ccc(NC(=O)C45CC6CC(CC(C6)C4)C5)cc3)nc2c1	20 nM	20 nM	60 nM	> 2000 nM	20 nM	5 nM	600 nM	> 2000 nM	60 nM	40 nM	–	–	–	–	–	–	–	–	–	–
O=C(Nc1ccccn1)c1ccc2[nH]c(-c3ccc(NC(=O)C45CC6CC(CC(C6)C4)C5)cc3)nc2c1 (stereo in doubt; 1d)	–	–	–	–	–	–	–	–	–	–	200 nM	200 nM	12 nM	300 nM	200 nM	300 nM	–	25	25	30 nM
O=C(NC12CC3CC(C1)C(=O)C(C3)C2)c1cc2nc(-c3ccc(NC(=O)C45CC6CC(CC(O)(C6)C4)C5)cc3)[nH]c2cn1	100 nM	> 600 nM	> 600 nM	> 2000 nM	200 nM	140 nM	> 2000 nM	> 2000 nM	200 nM	> 2000 nM	–	–	–	–	–	–	–	–	–	–
O=C(NC12CC3CC(CC(C3)C1)C2)c1cc2nc(-c3ccc(NC(=O)C45CC6CC(CC(C6)C4)C5)cc3)[nH]c2cn1	40 nM	20 nM	100 nM	> 2000 nM	60 nM	10 nM	140 nM	> 2000 nM	60 nM	30 nM	–	–	–	–	–	–	–	–	–	–
O=C(Nc1ccc(-c2nc3cc(NC(=O)C4CCCCC4)ncc3[nH]2)cc1)C1CCCCC1	60 nM	15 nM	6 nM	> 2000 nM	20 nM	1.5 nM	60 nM	> 2000 nM	60 nM	20 nM	–	–	–	–	–	–	–	–	–	–
O=C1C2CC3CC1CC(C(=O)Nc1ccc(-c4nc5cc(NC(=O)C67CC8CC(CC(C8)C6)C7)ncc5[nH]4)cc1)(C3)C2	> 2000 nM	200 nM	> 600 nM	> 2000 nM	200 nM	4 nM	400 nM	> 2000 nM	200 nM	250 nM	–	–	–	–	–	–	–	–	–	–
O=C(Nc1cc2nc(-c3ccc(NC(=O)C45CC6CC(CC(C6)C4)C5)cc3)[nH]c2cn1)c1ccccn1	60 nM	60 nM	60 nM	> 2000 nM	60 nM	10 nM	500 nM	1000 nM	60 nM	75 nM	–	–	–	–	–	–	–	–	–	–
O=C(Nc1ccc(-c2nc3cc(C(=O)NC45CC6CC(C4)C(=O)C(C6)C5)ncc3[nH]2)cc1)c1ccc(Cl)cc1	20 nM	100 nM	> 600 nM	> 2000 nM	135 nM	0.15 nM	40 nM	1000 nM	200 nM	40 nM	–	–	–	–	–	–	–	–	–	–
